Activity calls are given as the source filed them. The calls are words filed in the database; no cut-off is given here.
Legend:
[1] = biological target: T1, Transcriptional enhancer factor TEF-1 (Homo sapiens, UniProt P28347); test: Inhibition of Gal4-fused TEAD1 (unknown origin) interaction with YAP expressed in human HeLa cells assessed as basal transcriptional activity level after 6 hrs by nanoluciferase reporter gene assay; assay type: cell-based
HeLa [2] = test: Inhibition of TEAD in human HeLa cells assessed as reduction in CCN1 m-RNA expression incubated for 2 hrs followed by compound wash out and re-treatment for 4 hrs by NanoGlo assay; assay type: cell-based
Rattus norvegicus [3] = species on record: Rattus norvegicus; test: Inhibition of TEAD in rat VSMC assessed as reduction in THBS m-RNA expression at 60 uM by RT-qPCR analysis
How it was run: (§1)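 Rat aortic VSMCs (male Sprague-Dawley, 10% FCS/DMEM) were treated with 60 μM compound for 6 h; n = 3. Total RNA was reverse-transcribed with random primers and quantified by SYBR Green qPCR. Data were normalized to nonstimulated controls.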

HeLa [4] = test: Antimigratory activity in human HeLa cells at 40 to 80 uM incubated for overnight followed by media replacement and measured every hour for 24 hrs by phase contrast microscopic analysis; assay type: functional, cell-based
How it was run: (§2)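 IncuCyte real-time scratch wound assay. Cells were seeded in 96-well plates and grown 36 h, then pretreated overnight with compound. Wells were scratched and the medium was replaced with compound-containing medium. Phase-contrast images of the wound were taken hourly for 24 h and relative wound confluence was calculated; n = 4.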

VSMC [5] = test: Inhibition of 36B4 m-RNA expression in rat VSMC at 60 uM by RT-qPCR analysis; assay type: functional, cell-based; how it was run: as §1
[6] = biological target: T1, Transcriptional enhancer factor TEF-1; test: Inhibition of Gal4-fused TEAD1 (unknown origin) interaction with YAP expressed in human HeLa cells assessed as basal transcriptional activity level up to 100 uM after 6 hrs by nanoluciferase reporter gene assay; assay type: cell-based
Rattus norvegicus [7] = species on record: Rattus norvegicus; test: Inhibition of TEAD in rat VSMC assessed as reduction in CCN1 protein expression up to 60 uM by Western blot analysis
How it was run: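 VSMCs were treated with compound over a concentration range for 16 h; n = 4. CCN1 protein in total cell lysates was measured by Western blot with GAPDH probed alongside.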

[8] = biological target: T1, Transcriptional enhancer factor TEF-1; test: Binding affinity to TEAD1 (194 to 411 residues) (unknown origin) by NMR analysis
How it was run: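 STD NMR at 700 MHz in PBS pH 7.4 containing 60% D2O, with about 20 μM TEAD1 and 2 mM compound. Saturation time 7 s; on-resonance 0.85 ppm, off-resonance −28 ppm; eight scans. Blank runs without protein or ligand were included.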

[9] = biological target: T2, Transcriptional enhancer factor TEF-4 (Homo sapiens, UniProt Q15562); test: Inhibition of Gal4-fused TEAD2 (unknown origin) interaction with YAP expressed in human HeLa cells assessed as basal transcriptional activity level up to 100 uM after 6 hrs by nanoluciferase reporter gene assay; assay type: cell-based
HeLa [10] = test: Cytotoxicity against human HeLa cells assessed as reduction in cell viability by measuring ethidium homodimer-1 uptake at 20 uM preincubated for 10 mins followed by ethidium homodimer-1 addition measured after 10 mins by fluorescence assay; assay type: cell-based
How it was run: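 Live/dead cell viability assay in HeLa cells. Maximum death was set by treating cells 10 min with 0.1% Triton-X, then 10 min with 0.4 μM ethidium homodimer-1. Fluorescence was read on a plate reader.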

MCF7 = test: Antiproliferative activity against human MCF7 assessed as reduction in EdU incorporation up to 40 uM after 24 hrs by Hoechst 33342 staining-based fluorescence assay; assay type: functional, cell-based
[11] = biological target: Transcriptional enhancer factor TEF-3 (Homo sapiens, UniProt Q15561); test: Inhibition of Gal4-fused TEAD4 (unknown origin) interaction with YAP expressed in human HeLa cells assessed as basal transcriptional activity level up to 100 uM after 6 hrs by nanoluciferase reporter gene assay; assay type: cell-based
VSMC [12] = test: Antimigratory activity in […] incubated for overnight followed by media replacement and measured every hour for 24 hrs by phase contrast microscopic analysis; assay type: functional, cell-based; how it was run: as §2
Rattus norvegicus [13] = species on record: Rattus norvegicus; test: Inhibition of TEAD in rat VSMC assessed as reduction in CCN1 m-RNA expression at 60 uM by RT-qPCR analysis; how it was run: as §1
VSMC [14] = test: Antimigratory activity in rat VSMC incubated for overnight followed by media replacement and measured every hour for 24 hrs by phase contrast microscopic analysis; assay type: functional, cell-based; how it was run: as §2
Rattus norvegicus [15] = species on record: Rattus norvegicus; test: (§3) Inhibition of TEAD (unknown origin) expressed in rat VSMC after 6 hrs by nanoluciferase reporter gene assay
How it was run: (§4)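 Rat aortic VSMCs stably transduced with the 8×TEAD secreted nanoluciferase reporter were treated with compound over a concentration range for 6 h. Conditioned medium was assayed for nanoluciferase activity.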

[16] = as §3; how it was run: as §4
VSMC [17] = test: Antiproliferative activity against rat VSMC assessed as reduction in EdU incorporation after 18 hrs by Hoechst 33342 staining-based fluorescence assay; assay type: functional, cell-based
HeLa [18] = test: Inhibition of TNT1 m-RNA expression in human HeLa cells incubated for 2 hrs followed by compound wash out and re-treatment for 4 hrs by NanoGlo assay; assay type: functional, cell-based
Rattus norvegicus [19] = species on record: Rattus norvegicus; test: Inhibition of TEAD in rat VSMC assessed as reduction in MAYDM m-RNA expression at 60 uM by RT-qPCR analysis; how it was run: as §1
[20] = Inhibition of TEAD in rat VSMC assessed as reduction in CTGF m-RNA expression incubated for 2 hrs followed by compound wash out and re-treatment for 4 hrs by NanoGlo assay
[21] = Inhibition of TEAD in rat VSMC assessed as reduction in CCN1 m-RNA expression incubated for 2 hrs followed by compound wash out and re-treatment for 4 hrs by NanoGlo assay
VSMC [22] = test: Inhibition of GAPDH m-RNA expression in rat VSMC at 60 uM by RT-qPCR analysis; assay type: functional, cell-based; how it was run: as §1
[23] = biological target: T2, Transcriptional enhancer factor TEF-4; test: Inhibition of Gal4-fused TEAD2 (unknown origin) interaction with YAP expressed in human HeLa cells assessed as basal transcriptional activity level after 6 hrs by nanoluciferase reporter gene assay; assay type: cell-based
[24] = Inhibition of TEAD (unknown origin) expressed in human HeLa cells after 6 hrs by nanoluciferase reporter gene assay; assay type: cell-based
How it was run: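 HeLa cells stably transduced with a lentiviral 8×TEAD-element secreted nanoluciferase reporter were seeded at 2 × 10^4 cells/well and grown 48 h. They were washed and treated with compound for 2 h, washed again and re-treated for 4 h. Secreted nanoluciferase in the conditioned medium was assayed with NanoGlo; n = 3.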

[25] = biological target: T1, Transcriptional enhancer factor TEF-1; test: Binding affinity to TEAD1 (194 to 411 residues) (unknown origin) by ITC assay
How it was run: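 Isothermal titration calorimetry with purified recombinant TEAD1 (residues 194–411). The GST tag was removed by PreScission protease cleavage at 4 °C for 18 h, glutathione was removed by dialysis against PBS, and free GST was removed with glutathione resin.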

HeLa [26] = test: Inhibition of TEAD in human HeLa cells assessed as reduction in CTGF m-RNA expression incubated for 2 hrs followed by compound wash out and re-treatment for 4 hrs by NanoGlo assay; assay type: cell-based
VSMC [27] = test: Inhibition of TBP m-RNA expression in rat VSMC at 60 uM by RT-qPCR analysis; assay type: functional, cell-based; how it was run: as §1
[28] = biological target: Transcriptional enhancer factor TEF-5 (Homo sapiens, UniProt Q99594); test: Inhibition of Gal4-fused TEAD3 (unknown origin) interaction with YAP expressed in human HeLa cells assessed as basal transcriptional activity level up to 100 uM after 6 hrs by nanoluciferase reporter gene assay; assay type: cell-based
Chain of Transcriptional enhancer factor TEF-5 (Q99594 whole entry, the tested form may be a part): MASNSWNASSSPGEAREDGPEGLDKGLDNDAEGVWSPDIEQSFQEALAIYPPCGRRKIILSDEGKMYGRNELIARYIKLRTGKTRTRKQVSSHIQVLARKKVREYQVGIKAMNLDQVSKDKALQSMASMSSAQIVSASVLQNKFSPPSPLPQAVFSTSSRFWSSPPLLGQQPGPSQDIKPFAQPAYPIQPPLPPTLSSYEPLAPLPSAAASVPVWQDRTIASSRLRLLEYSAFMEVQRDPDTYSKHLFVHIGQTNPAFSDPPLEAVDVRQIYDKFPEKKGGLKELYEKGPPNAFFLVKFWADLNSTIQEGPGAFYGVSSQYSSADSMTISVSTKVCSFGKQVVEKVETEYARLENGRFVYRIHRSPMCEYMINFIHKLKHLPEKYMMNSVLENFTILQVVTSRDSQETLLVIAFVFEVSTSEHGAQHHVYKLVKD

T1 sequence (P28347 whole entry, the tested form may be a part): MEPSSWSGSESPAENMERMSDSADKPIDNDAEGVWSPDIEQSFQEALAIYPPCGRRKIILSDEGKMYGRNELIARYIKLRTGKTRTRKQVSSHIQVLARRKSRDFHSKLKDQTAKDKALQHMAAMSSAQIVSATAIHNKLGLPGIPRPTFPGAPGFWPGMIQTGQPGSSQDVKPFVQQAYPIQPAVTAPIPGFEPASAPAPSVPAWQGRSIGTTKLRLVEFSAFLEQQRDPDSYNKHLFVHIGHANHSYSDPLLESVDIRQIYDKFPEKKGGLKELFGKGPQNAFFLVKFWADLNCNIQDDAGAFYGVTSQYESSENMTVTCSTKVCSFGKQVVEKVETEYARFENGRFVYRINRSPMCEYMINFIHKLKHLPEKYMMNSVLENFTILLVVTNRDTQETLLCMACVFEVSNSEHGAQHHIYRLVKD
T2 sequence (Q15562 whole entry, the tested form may be a part): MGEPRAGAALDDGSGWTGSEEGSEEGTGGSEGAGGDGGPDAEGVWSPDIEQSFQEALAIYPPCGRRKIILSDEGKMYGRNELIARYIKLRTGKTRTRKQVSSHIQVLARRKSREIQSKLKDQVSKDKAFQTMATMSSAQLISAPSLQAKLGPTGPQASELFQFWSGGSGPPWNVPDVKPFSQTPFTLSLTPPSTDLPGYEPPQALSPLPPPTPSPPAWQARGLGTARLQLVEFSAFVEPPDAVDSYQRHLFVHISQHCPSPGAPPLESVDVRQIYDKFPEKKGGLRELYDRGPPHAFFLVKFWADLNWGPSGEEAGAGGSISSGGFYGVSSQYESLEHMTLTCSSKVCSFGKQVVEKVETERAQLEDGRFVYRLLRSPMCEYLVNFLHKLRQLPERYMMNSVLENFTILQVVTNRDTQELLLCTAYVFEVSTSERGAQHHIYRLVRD
Chain of Transcriptional enhancer factor TEF-3 (Q15561 whole entry, the tested form may be a part): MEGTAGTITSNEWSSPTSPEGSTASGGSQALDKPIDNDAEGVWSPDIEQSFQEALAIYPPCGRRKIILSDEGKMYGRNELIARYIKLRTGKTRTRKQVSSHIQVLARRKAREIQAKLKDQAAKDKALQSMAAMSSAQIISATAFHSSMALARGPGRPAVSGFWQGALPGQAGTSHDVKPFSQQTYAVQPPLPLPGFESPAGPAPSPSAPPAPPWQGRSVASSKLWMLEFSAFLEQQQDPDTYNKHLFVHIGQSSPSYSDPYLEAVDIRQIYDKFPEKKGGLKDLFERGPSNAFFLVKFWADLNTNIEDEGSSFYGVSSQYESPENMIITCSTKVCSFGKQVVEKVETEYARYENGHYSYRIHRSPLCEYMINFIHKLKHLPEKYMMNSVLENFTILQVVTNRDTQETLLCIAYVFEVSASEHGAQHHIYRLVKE

With `Cc1ccc2c(c1)c1c3n2CCNC3CCC1` (stereo not given) [PIRLINDOLE] the IC50 [1] was 40 µM, the inhibition (HeLa [2]) was “Dose-dependent effect” and the inhibition (Rattus norvegicus [3]) was “Active”. The Activity (HeLa [4]) was “Active”, the inhibition (VSMC [5]) was “inactive” and the inhibition [6] was “Active”. The inhibition (Rattus norvegicus [7]) was “Active”, the Activity [8] was “Active” and the inhibition [9] was “Active”. For the same molecule, the Activity (HeLa [10]) was “Non-Toxic”, the Activity (MCF7) was “inactive” and the inhibition [11] was “Active”. The Activity (VSMC [12]) was “Dose-dependent effect”, the inhibition (Rattus norvegicus [13]) was “Active” and the Activity (VSMC [14]) was “Dose-dependent effect”. The inhibition (Rattus norvegicus [15]) was “Dose-dependent effect”, the IC50 [16] was 24 µM and the Activity (VSMC [17]) was “Dose-dependent effect”. For the same molecule, the EC50 (VSMC [17]) was 10 µM, the inhibition (HeLa [18]) was “inactive” and the inhibition (Rattus norvegicus [19]) was “Active”. For the same molecule, the EC50 [20] was 58 µM, the EC50 [21] was 48 µM and the inhibition (VSMC [22]) was “inactive”. For the same molecule, the IC50 [23] was 33 µM, the IC50 [24] was 70 µM and the Kd [25] was 12 µM. The inhibition (HeLa [26]) was “Dose-dependent effect”, the inhibition (VSMC [27]) was “inactive” and the inhibition [28] was “Active”.

Reference: ChEMBL document CHEMBL4422642, “Antiproliferative and Antimigratory Effects of a Novel YAP-TEAD Interaction Inhibitor Identified Using in Silico Molecular Docking” (J Med Chem, 2019)
